Hits are enriched below; roughly 2.6% of the tested compounds scored in any of these assays.
proCasp3 act = activators of human procaspase-3; P42574; recombinant procaspase-3 D3A, Ac-DEVD-pNA absorbance 405 nm; activation, % at 8.5 µM; 330,000 tested, 0.11% active;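 active means activation above the mean of all tested compounds plus 3 SD, cut at about 21% in these data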
Target sequence (P42574 whole entry D9A/D28A/D175A): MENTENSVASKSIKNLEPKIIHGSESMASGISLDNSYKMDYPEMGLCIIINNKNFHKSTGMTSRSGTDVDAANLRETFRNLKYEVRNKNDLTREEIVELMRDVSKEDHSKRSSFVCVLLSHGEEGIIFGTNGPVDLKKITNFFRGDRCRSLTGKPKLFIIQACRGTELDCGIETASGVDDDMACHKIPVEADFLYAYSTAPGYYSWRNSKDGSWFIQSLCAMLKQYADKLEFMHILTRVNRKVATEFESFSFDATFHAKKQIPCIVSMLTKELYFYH
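Test system: Procaspase-3 D3A mutant; medium: Zinc-free HEPES/NaCl buffer with 0.01% Triton X-100 at pH 7.4; reagent: DEVD-pNA substrate; doses: one concentration, 8.5 µM nominal, 0.8% DMSO; times: 1 h preincubation plus 2 h reaction at 25 °C; signal: Epi-absorbance at 405 nm of released p-nitroaniline, 0 and 120 min; replicates: singlicate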
AHR activator = activates the human aryl hydrocarbon receptor. 320,000 tested, 2.5% active. activation, % at 5 µM. P35869. AHR-responsive luciferase reporter cells, luminescence; in the data active means activation above about 47%
procasp7 counter = counter-screen: procaspase-7 (human) activation; P55210; recombinant procaspase-7, Ac-DEVD-pNA absorbance 405 nm; D23A/D198A/D206A triple mutant, cannot self-cleave; scale: DMSO 0, 5 µM enzyme 100; activation, % at 8.5 µM; 330,000 tested, 0.093% active;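 active means percent activation above the screen-wide mean plus 3 SD, cut at about 25% in these data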
Target sequence (P55210 whole entry D23A/D198A/D206A): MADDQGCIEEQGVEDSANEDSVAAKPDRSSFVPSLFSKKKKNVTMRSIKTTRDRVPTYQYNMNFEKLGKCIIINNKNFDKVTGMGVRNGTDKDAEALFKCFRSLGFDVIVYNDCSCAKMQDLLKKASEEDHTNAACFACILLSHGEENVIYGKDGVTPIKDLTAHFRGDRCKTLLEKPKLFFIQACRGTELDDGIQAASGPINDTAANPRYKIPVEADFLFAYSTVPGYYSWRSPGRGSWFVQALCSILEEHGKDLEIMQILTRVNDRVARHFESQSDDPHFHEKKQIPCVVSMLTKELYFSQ
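System: Procaspase-7 triple mutant (PC-7 D3A); measure: % activation from two-timepoint absorbance difference, scaled to controls; times: 1 h compound preincubation, 2 h substrate cleavage, 25 °C; also added: Ac-DEVD-pNA substrate, 400 µM as added; measured by: Epi-absorbance of released pNA at 405 nm, two timepoints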
PolyA inh = inhibitors of polyadenylation in S. cerevisiae. S. cerevisiae SKY197-pL101 polyadenylation reporter, beta-gal luminescence; efflux-impaired pdr1/pdr3 knockout yeast; score 100 = 6 SD above DMSO. activity score, % at 12 µM. 300,000 tested, 0.02% active. AID 1875;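 active means lowest replicate activity score at least 50, where 100 means six control SD above control mean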;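 further: yeast exposed to compound for 9 h at 30 °C; higher score means more reporter readthrough which indicates perturbed polyadenylation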
AHR act confirm = confirmation of human aryl hydrocarbon receptor activators; activation, % at 9 µM; shares compounds with AHR activator; AID 2845; 2,300 tested, 87% active; human cells, AHR-responsive luciferase reporter, luminescence; in the data active means activation above about 49%;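 further: HepG2 hepatoma cells carrying a DRE-driven firefly luciferase reporter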
PXR act counter = activates human PXR in AHR activator counter-screen; shares compounds with AHR activator; cell-based PXR reporter, luciferase luminescence; activation, % at 11.6 µM; 2,300 tested, 88% active; in the data active means activation above about 11%;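 further: human hepatoma DPX-2 cells expressing full-length human PXR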
Hits are given with their value; i = inactive; nt = not tested or not shown.

SMILES | proCasp3 act | AHR activator | procasp7 counter | PolyA inh | AHR act confirm | PXR act counter
COc1ccccc1CN1CCc2c([nH]c3ccccc23)C1 | i | 99 | i | i | 90 | 27
Cc1ccccc1-c1nc2cc(N)ccc2o1 | i | i | i | i | nt | nt
O=C(COc1cccnc1[N+](=O)[O-])NCCc1ccc(F)cc1 | i | i | i | i | nt | nt
CCOc1cc2nc(-c3ccc(OC)c(OC)c3)nc(N3CC(C)OC(C)C3)c2cc1OC (stereo not given) | i | 83 | i | i | 96 | 16
O=C(Nc1ccccc1OCc1ccccc1)c1ccccc1Br | i | 103 | i | i | 105 | 43
O=C(CN1CCOCC1)Nc1nc2ccc([N+](=O)[O-])cc2s1 | i | 133 | i | i | 91 | nt
Cc1[nH]c2ccccc2c1C(=O)CCl | nt | nt | nt | i | nt | nt
O=C(Nc1cccc(-c2csc(Nc3ccc(Cl)cc3)n2)c1)c1ccccc1 | i | 93 | i | i | 95 | 22
O=C(CNC(=O)N1CC(=O)Nc2ccccc21)NCc1ccccc1Cl | i | i | i | i | nt | nt
C#CCOCCOCCOCCNc1nc(N2CCN(C(=O)[C@H](CCC(=O)O)n3cc([C@@H](N)[C@H](C)CC)nn3)CC2)nc(N2CCN(C(=O)[C@H](CCC(=O)O)n3cc([C@@H](N)CCSC)nn3)CC2)n1 | i | i | i | nt | nt | nt
Cc1cc(C)c2oc(-c3cccc(N)c3)nc2c1 | i | 79 | i | i | 128 | 15
COc1cccc(NC(=S)Nc2cccc3ccccc23)c1 | i | 88 | i | i | i | 105
COc1ccc(N2CCN(c3cc(C)c4ccc(O)cc4n3)CC2)cc1 | i | 132 | i | i | 71 | nt
Cc1ccc(NC(=S)N2CCN(CCN3C(=O)c4cccc5cccc(c45)C3=O)CC2)cc1 | i | 107 | i | i | 110 | 57
CC(C)(CO)NC(=O)Nc1ccc(Cl)c(Cl)c1 | i | i | i | i | nt | nt
Cc1[nH]c2ccccc2c1C(=O)CNc1nccs1 | i | 83 | i | i | i | 26
COc1ccccc1NC(=O)CSc1nnc2ccc(-c3ccccn3)nn12 | i | i | i | i | nt | nt
CNC(=O)c1cccnc1Nc1cccc(C(F)(F)F)c1 | i | 120 | i | i | 105 | 15
Cn1cc(S(=O)(=O)N2CCN(c3ccccc3F)CC2)c(=O)n(C)c1=O | i | i | i | i | nt | nt
Cc1cccc(NC(=O)c2ccccc2NC(=O)c2ccco2)c1 | i | i | i | i | nt | nt
COc1ccc(N(CC(=O)Nc2ccc(C(C)C)cc2)S(=O)(=O)c2c(C)noc2C)cc1 | i | i | i | i | nt | nt
Cc1ccccc1-c1nc(-c2ccc(Br)o2)no1 | i | 102 | i | i | 127 | 49
O=C(Nc1ccc(-c2csc(Nc3ccc(Cl)cc3)n2)cc1)c1cc([N+](=O)[O-])cc(C(F)(F)F)c1 | i | i | i | i | nt | nt
CCOc1ccc(/C=C2/SC(=O)NC2=S)cc1 | i | i | i | i | nt | nt
Fc1ccc(/C=N/NC(=S)Nc2cccnc2)cc1 | i | 105 | i | i | 53 | 19
SMILES | proCasp3 act | AHR activator | procasp7 counter | PolyA inh | AHR act confirm | PXR act counter
c1ccc2c(C3=NNC(=NC4CC4)SC3)c[nH]c2c1 | i | 97 | i | i | i | 11
CCOc1ccc(NC(=O)Nc2cccc(C)n2)cc1 | i | 80 | i | i | 71 | 18
COc1ccc2ccc(OC)c(/C=N/n3cnnc3)c2c1 | i | i | i | i | nt | nt
CCOC(=O)C1=C(C)NC2=C(C(=O)CCC2)C1c1ccsc1 (stereo not given) | nt | nt | nt | i | nt | nt
O=c1cc(-c2ccccc2)[nH]c2cc(Cl)ccc12 | i | 96 | i | i | 64 | 23
CN(CCO)c1c2c(nc3cc(-c4cccc(F)c4)nn13)CCCC2 | i | 89 | i | i | 92 | 64
COc1ccc(N2CCN(c3cc(C)c4ccc(C)cc4n3)CC2)cc1 | i | 100 | i | i | 110 | 18
Cc1cccc(NC(=S)N/N=C(\c2ccccc2)C(C)C)c1 | i | i | i | i | nt | nt
Cc1[nH]c2ccccc2c1C(=O)COc1ccccc1 | i | 135 | i | i | 128 | 30
Cc1cc(C)n(-c2nc(-c3cccc(Cl)c3)cs2)n1 | i | 109 | i | i | 101 | 22
CC12CC3CC(C)(C1)CC(C(=O)NCc1ccncc1)(C3)C2 | i | i | i | i | nt | nt
O=C(Nc1nc2ccccc2s1)c1ccc(Cl)s1 | i | 82 | i | i | 50 | 12
O=C(Nc1nc2ccccc2s1)c1ccc(OCC2CCCO2)cc1 (stereo not given) | i | 112 | i | i | 69 | i
O=c1[nH]c(/C=C/c2ccccc2OC(F)F)nc2c1cnn2-c1ccccc1 | i | 85 | i | i | i | 33
COc1ccccc1N(CC(=O)NCCSCc1cccc(C)c1)S(=O)(=O)c1ccccc1 | i | i | i | i | nt | nt
O=C(NCc1ccc2c(c1)OCO2)NC12CC3CC(CC(C3)C1)C2 | i | i | i | i | nt | nt
CC(=O)Nc1cccc(OCC(=O)Nc2ccc(F)cc2)c1 | i | 85 | i | i | 76 | nt
CCn1c2ccccc2c2cc(N=C3SC(CC(=O)Nc4ccccc4OC)C(=O)N3C)ccc21 (stereo not given) | i | i | i | i | nt | nt
CCC(C)[C@H](NC(=O)N1CC(=O)Nc2ccccc21)C(=O)N1CCC(C(=O)O)CC1 (stereo not given in full) | i | i | i | i | nt | nt
COc1ccc2sc(-c3ccc(SC)cc3)c(-c3ccc(O)cc3)c2c1 | i | 80 | i | nt | 84 | 19
NC(=O)CC(NC(=O)Cc1ccc(Br)cc1)c1ccc(N2CCc3ccccc3C2)c([N+](=O)[O-])c1 (stereo not given) | i | i | i | i | nt | nt
CN1C(=O)/C(=C2\SC(N3CCCCCC3)=NC2=O)c2ccccc21 | i | i | i | i | nt | nt
Cc1cc(C)c(-c2cc(NC(=O)COC(=O)c3ccc(C#N)cc3)n(-c3ccccc3)n2)cc1C | i | 129 | i | i | 105 | 82
COC(=O)c1ccc(/C=C/c2nc3ccccc3c(=O)[nH]2)cc1 | i | i | i | i | nt | nt
COc1ccc(N2CCN(c3cc(C)c4cccc(C)c4n3)CC2)cc1 | i | 129 | i | i | 95 | 13
SMILES | proCasp3 act | AHR activator | procasp7 counter | PolyA inh | AHR act confirm | PXR act counter
CCC(=O)N1CCc2cc(S(=O)(=O)CCC(=O)NCc3cccc(OC)c3)ccc21 | i | i | i | i | nt | nt
CCOC(=O)[C@H]1[C@H]2COc3ccc(Br)cc3[C@@H]2N2C(=O)CN(Cc3ccc(OC)cc3)C(=O)[C@@]12C | i | i | i | nt | nt | nt
Cc1noc(C)c1S(=O)(=O)N(CC(=O)Nc1ccc2c(c1)OCO2)c1ccc(C(C)C)cc1 | i | 80 | i | nt | 84 | 159
Cc1cccc2c1NC(=O)/C2=C\C(=O)c1cccs1 | i | 84 | i | i | 113 | 116
COc1ccc2nc(NC(=O)c3ccccc3O)sc2c1 | i | 130 | i | i | i | 33
CC(=O)c1ccc(OC(C)C(=O)OCC(=O)NCCc2ccccc2)cc1 (stereo not given) | i | i | i | nt | nt | nt
O=C(NNC(=O)c1cc(Br)c(Br)s1)c1csc(N2CCOCC2)n1 | i | i | i | i | nt | nt
CC1CC1c1ccc(/C=C(\C#N)C(=O)Nc2ccc(Cl)cc2)o1 (stereo not given) | i | 90 | i | i | i | 45
COc1cc(-c2nc3ccccc3c(=O)n2N)cc(OC)c1OC | i | i | i | i | nt | nt
Fc1cccc(F)c1/C=N/NC(=S)Nc1cccnc1 | i | i | i | i | nt | nt

Screening results: PubChem BioAssay, several laboratories
